What is called pKi is −log10 of the Ki, conventionally taken in molar units. A low value points to a high Ki.

pKi: −log10 of the molar value. The source made the active and inactive calls. The rule behind the calls is not given here. Some results are limits rather than exact numbers.

The values that follow come from ChEMBL document CHEMBL1914335, “Identification of a potent and selective σ₁ receptor agonist potentiating NGF-induced neurite outgrowth in PC12 cells” (Bioorg Med Chem, 2011).

Assay [1] deals with Sigma non-opioid intracellular receptor 1 (Cavia porcellus, UniProt Q60492). Kind of assay: Displacement of [3H]-(+)-pentazocine from sigma1 receptor in guinea pig brain membrane after 150 mins by liquid scintillation counting. It is filed as cell membranes. The procedure, abridged:
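Membranes (500 µg protein) incubated with 3 nM [3H]-(+)-pentazocine and nine test concentrations in 50 mM Tris-HCl pH 7.4, 150 min at 37 °C. Nonspecific binding defined by 10 µM haloperidol. Samples filtered on PEI-presoaked GF/B filters and counted by liquid scintillation; Ki calculated from these curves.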

The species entered for a further assay is Sus scrofa. Kind of assay: Displacement of [3H]-(+)-MK-801 from NMDA receptor PCP binding site in pig brain cortex assessed as residual binding at 10 uM after 150 mins by scintillation counting. Summed up:
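Pig brain cortex membranes (about 100 µg protein) incubated with 2 nM [3H]-(+)-MK-801 in 5 mM Tris-acetate/1 mM EDTA pH 7.5, 150 min at rt. Nonspecific binding with 10 µM (+)-MK-801. Filtration, then solid scintillator counting. Residual binding measured at 10 µM test compound.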
(In general: Loss of bound radioactivity is the signal in a displacement assay; it reports binding, not function.)

Assay [2] addresses Mu-type opioid receptor (Cavia porcellus) (UniProt P97266). Kind of assay: Displacement of [3H]-DAMGO from mu opioid receptor in guinea pig brain membrane assessed as residual binding at 1 uM after 150 mins by liquid scintillation counting. It is filed as cell membranes. Summed up:
(§1)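 Guinea pig brain membranes (about 75 µg protein) incubated with 1 nM [3H]-DAMGO in 50 mM Tris, 8 mM MgCl2, 400 µM PMSF, pH 7.4, 150 min at 37 °C. Nonspecific binding with 10 µM naloxone. Filtration, then solid scintillator counting in triplicate. Residual binding taken at 1 µM test compound; otherwise IC50 from ≥6 concentrations, Ki by Cheng-Prusoff (Kd 0.57 nM).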

Assay [3] can be described thus: Displacement of [3H]-DTG from sigma2 receptor in guinea pig brain membrane after 120 mins by liquid scintillation counting. Format: cell membranes, Cavia porcellus. Summed up: (§2)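 For σ2, membranes (360 µg protein) incubated at rt for 120 min with 3 nM [3H]DTG plus 0.4 µM (+)-SKF10,047, with nine test concentrations in 50 mM Tris-HCl pH 8.0; nonspecific binding with 5 µM DTG. For σ1, 3 nM [3H]-(+)-pentazocine, 150 min at 37 °C, pH 7.4, haloperidol 10 µM. Both read by filtration and scintillation counting; Ki values derived.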

The target of assay [4] is Kappa-type opioid receptor (Cavia porcellus) (UniProt P41144). Kind of assay: Displacement of [3H]-U69593 from kappa opioid receptor in guinea pig brain membrane assessed as residual binding at 1 uM after 150 mins by liquid scintillation counting. Format: cell membranes. Summed up: (§3)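 Guinea pig brain membranes (about 75 µg protein) incubated with 1 nM [3H]-U69,593 in 50 mM Tris, 8 mM MgCl2, pH 7.4, 150 min at 37 °C. Nonspecific binding with 10 µM unlabeled U69,593. Filtration, then solid scintillator counting in triplicate. Residual binding taken at 1 µM; otherwise IC50 from ≥6 concentrations, Ki by Cheng-Prusoff (Kd 0.69 nM).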

The species named for the next assay is Cavia porcellus. Kind of assay: Selectivity ratio of Ki for sigma2 receptor in guinea pig brain membrane to Ki for sigma1 receptor in guinea pig brain membrane. It is filed as cell membranes. Summed up: as §2
For assay [5], the target named is Kappa-type opioid receptor (Cavia porcellus, UniProt P41144). Kind of assay: Displacement of [3H]-U69593 from kappa opioid receptor in guinea pig brain membrane after 150 mins by liquid scintillation counting. Format: cell membranes. Summed up:
as §3

Another assay deals with Mu-type opioid receptor (Cavia porcellus, UniProt P97266). Kind of assay: Displacement of [3H]-DAMGO from mu opioid receptor in guinea pig brain membrane after 150 mins by liquid scintillation counting. It is filed as cell membranes. Summed up: as §1
Assay [6] has as its target Sigma non-opioid intracellular receptor 1 (Rattus norvegicus) (UniProt Q9R0C9). Kind of assay: Agonist activity at sigma1 receptor in rat PC12 cells assessed as cells with increase in NGF-induced neurite outgrowth at 2.5 uM after 5 days by phase contrast microscopy. Format: functional, cell-based. To be noted: PC-12. The procedure, abridged:
(§4)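 PC12 cells grown at 37 °C, 5% CO2 in RPMI with 5% FBS and 10% horse serum. Replated at 0.25 × 10^4 cells/cm2 on poly-D-lysine glass coverslips. After 24 h, switched to 0.5% HS medium with NGF 2.5 ng/mL ± drug, BD-1063 at 5 µM final where used. After 5 days, fixed in 4% PFA. Cells with ≥1 neurite at least one cell-body diameter long were scored blind by two examiners; ≥3 independent experiments.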

Assay [7] has the same target. Kind of assay: Agonist activity at sigma1 receptor in rat PC12 cells assessed as increase of NGF-induced neurite length at 2.5 uM after 5 days by phase contrast microscopy. Format: functional, cell-based. To be noted: PC-12. Summed up:
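Culture conditions match the neurite-outgrowth note: PC12 cells on poly-D-lysine coverslips with NGF 2.5 ng/mL ± drug for 5 days, BD-1063 at 5 µM final where used. Cells were then fixed in 4% PFA and imaged by phase contrast, six fields per coverslip. Neurite length was traced from cell body to tip, measured blind by two examiners; ≥3 independent experiments; mean ± SEM.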

Assay [8] has the same target. Kind of assay: Agonist activity at sigma1 receptor in rat PC12 cells assessed as cells with increase in NGF-induced neurite outgrowth at 0.01 uM after 5 days by phase contrast microscopy. It is filed as functional, cell-based. The note with it: PC-12. Summed up:
as §4

Sequence of Mu-type opioid receptor (P97266 whole entry): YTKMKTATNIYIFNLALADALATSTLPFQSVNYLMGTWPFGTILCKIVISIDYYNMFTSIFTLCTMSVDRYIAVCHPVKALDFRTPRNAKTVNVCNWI
Sequence of Mu-type opioid receptor (Cavia porcellus) (P97266 whole entry): as above
Sequence of Kappa-type opioid receptor (Cavia porcellus) (P41144 whole entry): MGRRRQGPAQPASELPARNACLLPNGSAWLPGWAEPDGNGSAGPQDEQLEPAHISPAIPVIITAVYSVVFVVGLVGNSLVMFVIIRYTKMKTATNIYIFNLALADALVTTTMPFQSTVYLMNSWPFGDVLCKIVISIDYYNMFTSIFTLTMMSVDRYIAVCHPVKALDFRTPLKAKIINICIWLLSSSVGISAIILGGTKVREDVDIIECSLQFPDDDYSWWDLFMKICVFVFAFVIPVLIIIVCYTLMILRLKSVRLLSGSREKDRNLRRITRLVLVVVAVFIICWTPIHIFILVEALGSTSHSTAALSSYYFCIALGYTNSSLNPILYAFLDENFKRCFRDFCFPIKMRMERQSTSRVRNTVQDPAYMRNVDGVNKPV
Sequence of Kappa-type opioid receptor (P41144 whole entry): as above
Sequence of Sigma non-opioid intracellular receptor 1 (Rattus norvegicus) (Q9R0C9 whole entry): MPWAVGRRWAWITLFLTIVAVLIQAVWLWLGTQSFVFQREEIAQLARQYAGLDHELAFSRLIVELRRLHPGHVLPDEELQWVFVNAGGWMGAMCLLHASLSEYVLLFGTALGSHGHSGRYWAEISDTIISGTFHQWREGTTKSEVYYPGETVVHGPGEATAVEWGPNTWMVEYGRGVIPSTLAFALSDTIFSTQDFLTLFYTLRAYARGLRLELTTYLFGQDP
Sequence of Sigma non-opioid intracellular receptor 1 (Q60492 whole entry): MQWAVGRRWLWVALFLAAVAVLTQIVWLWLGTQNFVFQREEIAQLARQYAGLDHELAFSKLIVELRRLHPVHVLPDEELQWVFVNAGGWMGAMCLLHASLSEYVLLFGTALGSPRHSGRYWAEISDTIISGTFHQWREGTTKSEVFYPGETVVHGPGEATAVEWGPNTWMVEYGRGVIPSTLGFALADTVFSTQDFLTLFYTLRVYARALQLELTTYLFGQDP

Take `C/C(=C\CN1CCOCC1)c1ccccc1`: the pKi in [1] and in assay [3] was less than 6.00 in each case. In addition, the Activity in the assay listed under Sus scrofa came to 19%; in [2], 12%; in assay [4], 3%.
With `C/C(=C\CN1CCOCC1)c1ccc(-c2ccccc2)cc1`, the pKi in [1] was 7.94; in assay [3], 6.41. Also, the results for the Activity (in the assay filed under Sus scrofa; in assay [2]; in [4]) were 69%, 52% and 10%, respectively. For the same molecule, the Ratio Ki in the assay listed under Cavia porcellus stood at 33.3.
Regarding `C/C(=C\CN1CCC(Cc2ccccc2)CC1)c1ccccc1`, the pKi in [5] was 6.72; in assay [1], 8.97; on Mu-type opioid receptor, 6.82; in assay [3], 8.26. Besides, the Activity in the assay filed under Sus scrofa was 0%. For the same molecule, the Ratio Ki in the assay filed under Cavia porcellus was 5.1.
For `COc1cccc(/C(C)=C/CN(C)Cc2ccccc2)c1`, the pKi was 6.52 in [5], 8.00 in assay [1] and 6.79 in assay [3]. Further, the figures for the Activity (in the assay listed under Sus scrofa; in assay [2]) were 8% and 49%, respectively. Also, the Ratio Ki in the assay listed under Cavia porcellus was 16.3.
For `COc1cccc(/C(C)=C/CN2CCOCC2)c1`, the pKi in assay [1] and in assay [3] was less than 6.00 each time. Besides, the Activity in the assay filed under Sus scrofa was 20%; in assay [2], 46%; in assay [4], 10%.
Turning to `C/C(=C\CN1CCCCC1)c1ccc2ccccc2c1`, the pKi was 9.01 in [1] and 7.45 in assay [3]. For the same molecule, the values for the Activity (in the assay listed under Sus scrofa; in [2]; in [4]) were 16%, 23% and 44%, respectively. The Ratio Ki in the assay listed under Cavia porcellus was determined as 36.2.
`COc1ccc(/C(C)=C/CN2CCCCC2)cc1`: the pKi in assay [1] is 7.85; in [3], 6.83. The figures for the Activity (in the assay filed under Sus scrofa; in [2]; in assay [4]) were 0%, 36% and 14%, respectively. Further, the Ratio Ki in the assay filed under Cavia porcellus is 10.6.
On to `C/C(=C\CN(C)C)c1ccc2ccccc2c1`, for which the Ratio Ki in the assay listed under Cavia porcellus amounted to 7.5. In assay [3], this molecule had a pKi of 6.83.
In the case of `COc1ccc(/C(C)=C/CN2CCOCC2)cc1`, the pKi in assay [1] and in assay [3] was less than 6.00 throughout. For the same molecule, the Activity is 10% in the assay listed under Sus scrofa, 0% in [2] and 8% in assay [4].
Turning to `C/C(=C\CN1CCOCC1)c1ccc2ccccc2c1`, the figures for the pKi in [1] and in assay [3] were 8.02 and 6.64, respectively. Further, the figures for the Activity (in the assay listed under Sus scrofa; in assay [2]; in [4]) were 31%, 44% and 15%, respectively. For the same molecule, the Ratio Ki in the assay filed under Cavia porcellus was determined as 23.9.
Regarding `COc1ccc(/C(C)=C/CN(C)Cc2ccccc2)cc1`, the pKi in assay [5] was 6.71; in assay [1], 8.28; at Mu-type opioid receptor, 7.04; in [3] it was 6.81. The Activity in the assay listed under Sus scrofa amounted to 27%. Besides, the Ratio Ki in the assay listed under Cavia porcellus is 29.5.
For `COc1cccc(/C(C)=C/CN2CCC(Cc3ccccc3)CC2)c1`, the results for the pKi in [5], in assay [1] and in [3] were 6.67, 8.11 and 8.24, respectively. Moreover, the Activity (in the assay listed under Sus scrofa; in assay [2]) was 36% in each case. Besides, the Ratio Ki in the assay filed under Cavia porcellus worked out at 0.8.
Regarding `C/C(=C\CN(C)C)c1ccc(-c2ccccc2)cc1`, the Ratio Ki in the assay listed under Cavia porcellus came out at 75.7. In [3], this molecule had a pKi of 6.97.
Regarding `COc1ccc(/C(C)=C/CN(C)C)cc1`, the pKi is 6.09 in [1] and less than 6.00 in assay [3]. For the same molecule, the Activity in the assay filed under Sus scrofa stood at 0%; in assay [2], 10%; in assay [4], 20%.
Regarding `O=C(OCCN1CCOCC1)C1(c2ccccc2)CCCCC1`, the outcome in assay [6], in assay [7] and in assay [8] was inactive.
`C/C(=C\CN(C)Cc1ccccc1)c1ccccc1`: the pKi in assay [5] is 6.36; in assay [1], 7.04; at Mu-type opioid receptor, 6.92; in [3], 7.21. In addition, in the assay filed under Sus scrofa, the Activity amounted to 67%. In addition, in the assay listed under Cavia porcellus, the Ratio Ki was found to be 0.7.
As for `C/C(=C\CN1CCC(Cc2ccccc2)CC1)c1ccc2ccccc2c1`, the pKi was 7.64 in assay [1] and 7.80 in assay [3]. Also, the Activity in the assay listed under Sus scrofa was 17%; in assay [2], 38%; in assay [4] it was 10%. In the assay filed under Cavia porcellus, the Ratio Ki is 0.7.
Take `C/C(=C\CN1CCC(Cc2ccccc2)CC1)c1ccc(-c2ccccc2)cc1`: the pKi is 8.15 in assay [1] and 7.74 in [3]. The Activity in the assay filed under Sus scrofa came out at 17%; in [2] it was 0%; in assay [4], 10%. Further, in the assay filed under Cavia porcellus, the Ratio Ki came to 2.6.
In the case of `COc1cccc(/C(C)=C/CN2CCCCC2)c1`, the pKi in [1] is 7.04; in [3], 6.53. Also, the Activity in the assay filed under Sus scrofa was 0%; in assay [2], 21%; in [4], 22%. Besides, the Ratio Ki in the assay filed under Cavia porcellus came out at 3.2.
Turning to `C/C(=C\CN(C)Cc1ccccc1)c1ccc2ccccc2c1`, the Ratio Ki in the assay listed under Cavia porcellus turned out to be 111. The molecule further showed a pKi in assay [3] of 6.06.
Turning to `COc1cccc(/C(C)=C/CN(C)C)c1`, the pKi in [1] and in assay [3] was less than 6.00 in each case. In addition, the Activity in the assay listed under Sus scrofa worked out at 60%; in assay [2], 17%; in assay [4] it was 5%.
For `C/C(=C\CN1CCCCC1)c1ccccc1`, the pKi in assay [1] was 6.34; in [3], 6.72. Also, the values for the Activity (in the assay filed under Sus scrofa; in assay [2]; in assay [4]) were 0%, 19% and 0%, respectively. Moreover, the Ratio Ki in the assay listed under Cavia porcellus stood at 0.4.
Regarding `C/C(=C\CN(C)Cc1ccccc1)c1ccc(-c2ccccc2)cc1`, the Ratio Ki in the assay filed under Cavia porcellus worked out at 12. The pKi in assay [3] was 7.12.
In the case of `C/C(=C\CN(C)C)c1ccccc1`, the pKi in [1] and in assay [3] was less than 6.00 throughout. The Activity (in the assay listed under Sus scrofa; in assay [2]; in [4]) was 0% in each case.
For `COc1ccc(/C(C)=C/CN2CCC(Cc3ccccc3)CC2)cc1`, the pKi in assay [5] was 6.80; in [1] it was 8.38; at Mu-type opioid receptor, 6.83; in assay [3], 8.15. Also, the Activity in the assay filed under Sus scrofa was determined as 0%. Moreover, the Ratio Ki in the assay filed under Cavia porcellus came to 1.7.
